ChEMBL document CHEMBL1155872, “Molecular features of the prazosin molecule required for activation of Transport-P” (Bioorg Med Chem, 2008)

Legend:
Format in all cases: cell-based
GT1-1 [1] = test: Activation of [3H]prazosin uptake at transport-P transporter protein in mouse GT1-1 cells at 1 uM relative to control
Outline: (§1)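 GT1-1 GnRH neurones grown in DMEM/Ham's F-12 (1:1) with 10% FBS, plated on poly-D-lysine/laminin-coated wells and used after 2–4 days in culture. Intact cells washed, then incubated 60 min at 37 °C with tracer [³H]prazosin 2 × 10^-10 M plus test compound. Plates iced, washed at 0 °C, solubilised in SDS/NaOH. Radioactivity counted by scintillation and normalised to protein (BCA). Result given as % activation of tracer uptake.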

GT1-1 [2] = test: Activation of [3H]prazosin uptake at transport-P transporter protein in mouse GT1-1 cells at 100 uM relative to control; outline: as §1
GT1-1 [3] = test: Inhibition of prazosin uptake at transport-P transporter protein in mouse GT1-1 cells at 100 uM relative to desipramine
GT1-1 [4] = test: Activation of [3H]prazosin uptake at transport-P transporter protein in mouse GT1-1 cells at 10 uM relative to control; outline: as §1
[5] = Inhibition of prazosin uptake at transport-P transporter protein in mouse GT1-1 cells
Outline: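 GT1-1 GnRH neurones were grown on poly-D-lysine/laminin and uptake was run on intact cells after 2–4 days. Incubation was 60 min at 37 °C in DMEM/25 mM Hepes/0.5 mM ascorbate, pH 7.4, with [³H]prazosin 2 × 10^-10 M, unlabelled prazosin 10^-6 M and test compound. Cell-associated radioactivity was normalised to protein. IC50 was taken from concentration–response curves, in triplicate, with each experiment done twice.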

Compound | Activity (GT1-1 [1]) | Activity (GT1-1 [2]) | inhibition (GT1-1 [3]) | Activity (GT1-1 [4]) | IC50 [5]
COc1cc2cnc(N3CCN(C(=O)c4ccco4)CC3)nc2cc1OC | 0% | 0% | 5% | 0% | –
COc1cc2nc(N3CCN(C(=O)c4cccs4)CC3)nc(N)c2cc1OC | 57% | – | – | 161% | –
CNc1nc(N2CCN(C(=O)c3ccco3)CC2)nc2cc(OC)c(OC)cc12 | 0% | 229% | 0% | 55% | –
CCN(CC)c1nc(N2CCN(C(=O)c3ccco3)CC2)nc2cc(OC)c(OC)cc12 | 0% | 0% | 55% | 0% | 80 µM
c1ccc(OCCCN2CCCC2)cc1 | – | – | – | – | 0.46 µM
COc1cc2nc(N3CCN(C(=O)c4ccccc4)CC3)nc(N)c2cc1OC | 0% | 47% | 63% | 40% | –
COc1cc2nc(N3CCN(C(=O)c4ccco4)CC3)nc(N3CCOCC3)c2cc1OC | 0% | 0% | 61% | 0% | 81 µM
COc1cc2nc(N3CCN(C(=O)c4ccco4)CC3)nc(O)c2cc1OC | 0% | 0% | 0% | 0% | –
COc1cc2nc(N3CCN(C(=O)c4ccco4)CC3)nc(N)c2cc1OC | 127% | – | – | – | –
Nc1nc(N2CCN(C(=O)c3ccco3)CC2)nc2cc3c(cc12)OCCO3 | 0% | 163% | 42% | 74% | –
c1cc2c(cc1OCCCCCN1CCCC1)CCCC2 | – | – | – | – | 0.19 µM
COc1cc2nc(N3CCN(C(=O)c4ccco4)CC3)nc(Nc3ccccc3)c2cc1OC | 0% | 0% | 80% | 0% | 4.5 µM
COc1cc2nc(N3CCN(C(=O)C(F)(F)F)CC3)nc(N)c2cc1OC | 0% | 26% | 31% | 0% | –
COc1cc2nc(NCc3ccco3)nc(N)c2cc1OC | 26% | 0% | 71% | 43% | –
COc1cc2nc(N3CCN(c4ccccc4)CC3)nc(N)c2cc1OC | 0% | 0% | 93% | 13% | 5.2 µM
Nc1nc(N2CCN(C(=O)c3ccccc3)CC2)nc2ccccc12 | 0% | 0% | 73% | 0% | –
COc1cc2nc(N3CCN(C(=O)c4ccco4)CC3)nc(NCc3ccccc3)c2cc1OC | 0% | 0% | 69% | 0% | 5.4 µM
COc1cc2nc(N3CCC(C)CC3)nc(N)c2cc1OC | 0% | 0% | 85% | 13% | –
COc1cc2nc(N3CCN(C(C)=O)CC3)nc(N)c2cc1OC | 0% | 61% | 37% | 0% | –
COc1cc2nc(N3CCCN(C(=O)c4ccco4)CC3)nc(N)c2cc1OC | 0% | 0% | 82% | 31% | –
COc1cc2nc(NCCN3CCCCC3)nc(N)c2cc1OC | 13% | 37% | 52% | 29% | –
COc1cc2nc(N3CCN(C(=O)OCc4ccccc4)CC3)nc(N)c2cc1OC | 0% | 0% | 75% | 6% | –
COc1cc2nc(N3CCN(C(=O)c4ccco4)CC3)nc(NC(C)=O)c2cc1OC | 0% | 206% | 0% | 35% | –
COc1cc2nc(N3CCN(C(=O)C4CCCO4)CC3)nc(N)c2cc1OC (racemic) | 0% | 38% | 41% | 0% | –
Nc1nc(N2CCN(C(=O)c3ccco3)CC2)nc2ccccc12 | 0% | 22% | 64% | 0% | –
